Source: ChEMBL document CHEMBL1800057, “Discovery of dual inducible/neuronal nitric oxide synthase (iNOS/nNOS) inhibitor development candidate 4-((2-cyclobutyl-1H-imidazo[4,5-b]pyrazin-1-yl)methyl)-7,8-difluoroquinolin-2(1H)-one (KD7332) part 2: identification of a novel, potent, and selective series of benzimidazole-quinolinone …” (J Med Chem, 2010)
Calls of active or inactive are those of the source.

How the values were obtained:
Mus musculus [1] = experiment: Antiallodynic activity against von Frey hair mechanically stimulated neuropathic pain in mouse Chung model of neuropathic pain assessed as attenuation of tactile allodynia at 30 mg/kg, po bid for 4 days; format: functional, organism-based; design: dose 30 mg/kg
In short: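 Spinal nerve ligation in mice under isoflurane (5% induction, 2-3% maintenance). Von Frey filaments pressed on the paw for up to 10 s. 50% withdrawal threshold derived by Dixon's up-down method. Only mice with baseline thresholds of ~0.2-0.3 g between 5 and 10 days post-surgery were included. Dosing was oral.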

[2] = Plasma clearance in mouse at 1 mg/kg, iv and 10 mg/kg, po; format: ADME, organism-based
[3] = Volume of distribution at steady state in mouse at 1 mg/kg, iv and 10 mg/kg, po; format: ADME, organism-based; details: in vivo, read-out: Vdss
[4] = Cmax in mouse at 1 mg/kg, iv and 10 mg/kg, po; format: ADME, organism-based; details: in vivo
[5] = Half life in mouse at 1 mg/kg, iv and 10 mg/kg, po; format: ADME, organism-based; details: in vivo
[6] = Oral bioavailability in mouse at 10 mg/kg; format: ADME, organism-based; details: in vivo
Homo sapiens [7] = organism: Homo sapiens; experiment: Selectivity for human iNOS over human eNOS
In short: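 Ratio of EC₅₀ values from transiently transfected HEK293 cells. iNOS: plasmid, 18 h with compound, 1400W control, n = 8/point. eNOS: 15 μg human eNOS plasmid, 24 h with compound at 37 °C, then A23187 (83 nM final) for 18 h, SEITU (100 μM final) control, n = 3/point. NO read by DAN fluorescence; each EC₅₀ from three runs of 10-point curves.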

[8] = target: T1, Nitric oxide synthase, inducible (Homo sapiens, UniProt P35228); experiment: Inhibition of human iNOS
In short: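 HEK293 cells grown to about 70% confluence in DMEM with 10% FBS and pen/strep, then transiently transfected with human iNOS plasmid using Fugene 6 for 4 h at 37 °C, 10% CO₂. Cells replated at 5e5 cells/mL and treated at once with compound; 1400W (100 μM final) as positive control. After 18 h, NO read as DAN-nitrite fluorescence. EC₅₀ from three runs, 10-point curves, n = 8/point.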

[9] = Plasma clearance in mouse; format: ADME, organism-based
[10] = Half life in mouse; format: ADME, organism-based; details: in vivo
Mus musculus [11] = experiment: Antiallodynic activity against von Frey hair mechanically stimulated neuropathic pain in mouse Chung model of neuropathic pain assessed as attenuation of tactile allodynia at 300 mg/kg, po; format: functional, organism-based; design: dose 300 mg/kg
Mus musculus [12] = experiment: Neurotoxicity in C57Bl/6j mouse assessed as inability to maintain equilibrium on rotarod up to 1000 mg/kg, po determined 1 to 3 hrs postdose by rotarod test; format: toxicity, organism-based; design: dose 1000 mg/kg, route oral; details: in vivo
In short: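 Male C57Bl/6j mice were acclimated to the rotarod at 4 rpm, then given two training sessions on an accelerating rod (4-40 rpm over 300 s). Only mice with latencies >60 s were kept. After oral dosing, latency to fall from the accelerating rod was recorded at 1, 2 and 3 h.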

Mus musculus [13] = experiment: Antinociceptive activity against formalin-induced pain in mouse assessed as attenuation of nocifensive phase 2 behaviors during phase 2 (25 to 45 mins post formalin injection) administered via oral gavage 30 mins before to formalin challenge; format: functional
In short: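 Mice were given compound by oral gavage in PEG/Tween 80/PVP + CMC vehicle 30 min before 20 μL of 5% formalin was injected into the left hind paw. Paw flinching, licking and biting were timed in 5 min bins by a single observer. Read-out was time in nociceptive behaviour at 25-45 min. Mean ± SE, n = 5-6, one-way ANOVA with post hoc tests.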

Nitric oxide synthase 1 [14] = target: T2, Nitric oxide synthase 1 (Homo sapiens, UniProt P29475); experiment: Inhibition of human nNOS expressed in HEK293 cells assessed as inhibition ionomycin induced nitric oxide production at 100 uM incubated for 24 hrs measured after 18 hrs of ionomycin challenge using 2,3-diaminonaphthalene by fluorescence assay; format: cell-based
[15] = target: T1, Nitric oxide synthase, inducible; experiment: Inhibition of human iNOS expressed in HEK293 cells assessed as inhibition of nitric oxide production after 18 hrs using 2,3-diaminonaphthalene by fluorescence assay; format: cell-based
In short: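 HEK293 cells grown to ~70% confluence in DMEM/10% FBS with pen/strep, transiently transfected with 10 μg human or murine iNOS plasmid plus Fugene 6 for 4 h at 37 °C, 10% CO2. Cells replated at 5e5 cells/mL and dosed with compound at once; 1400W (100 μM final) as positive control. After 18 h, DAN (10 μg/mL final) in HCl (0.1 N final) added for 20 min at room temperature. Fluorescence read after NaOH (0.12 N final).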

Nitric oxide synthase 1 [16] = target: T2, Nitric oxide synthase 1; experiment: Inhibition of human nNOS expressed in HEK293 cells assessed as inhibition ionomycin induced nitric oxide production incubated for 24 hrs measured after 18 hrs of ionomycin challenge using 2,3-diaminonaphthalene by fluorescence assay; format: cell-based
In short: (§1)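 HEK293 cells transfected for 4 h at 37 °C with human nNOS (10 μg) or human eNOS (15 μg) plasmid (Fugene 6, 3:1). Cells replated at 5e5 cells/mL and dosed with compound at once; SEITU (100 μM final) as positive control. After 24 h, cells activated with A23187 (83 nM final) for eNOS or ionomycin (30 μM final) for nNOS. NO read 18 h later as nitrite-DAN fluorescence.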

Nitric oxide synthase 3 = target: T3, Nitric oxide synthase 3 (Homo sapiens, UniProt P29474); experiment: Inhibition of human eNOS expressed in HEK293 cells assessed as inhibition A23187 induced nitric oxide production incubated for 24 hrs measured after 18 hrs of […] challenge using 2,3-diaminonaphthalene by fluorescence assay; format: cell-based; in short: as §1
T3 sequence (P29474 whole entry): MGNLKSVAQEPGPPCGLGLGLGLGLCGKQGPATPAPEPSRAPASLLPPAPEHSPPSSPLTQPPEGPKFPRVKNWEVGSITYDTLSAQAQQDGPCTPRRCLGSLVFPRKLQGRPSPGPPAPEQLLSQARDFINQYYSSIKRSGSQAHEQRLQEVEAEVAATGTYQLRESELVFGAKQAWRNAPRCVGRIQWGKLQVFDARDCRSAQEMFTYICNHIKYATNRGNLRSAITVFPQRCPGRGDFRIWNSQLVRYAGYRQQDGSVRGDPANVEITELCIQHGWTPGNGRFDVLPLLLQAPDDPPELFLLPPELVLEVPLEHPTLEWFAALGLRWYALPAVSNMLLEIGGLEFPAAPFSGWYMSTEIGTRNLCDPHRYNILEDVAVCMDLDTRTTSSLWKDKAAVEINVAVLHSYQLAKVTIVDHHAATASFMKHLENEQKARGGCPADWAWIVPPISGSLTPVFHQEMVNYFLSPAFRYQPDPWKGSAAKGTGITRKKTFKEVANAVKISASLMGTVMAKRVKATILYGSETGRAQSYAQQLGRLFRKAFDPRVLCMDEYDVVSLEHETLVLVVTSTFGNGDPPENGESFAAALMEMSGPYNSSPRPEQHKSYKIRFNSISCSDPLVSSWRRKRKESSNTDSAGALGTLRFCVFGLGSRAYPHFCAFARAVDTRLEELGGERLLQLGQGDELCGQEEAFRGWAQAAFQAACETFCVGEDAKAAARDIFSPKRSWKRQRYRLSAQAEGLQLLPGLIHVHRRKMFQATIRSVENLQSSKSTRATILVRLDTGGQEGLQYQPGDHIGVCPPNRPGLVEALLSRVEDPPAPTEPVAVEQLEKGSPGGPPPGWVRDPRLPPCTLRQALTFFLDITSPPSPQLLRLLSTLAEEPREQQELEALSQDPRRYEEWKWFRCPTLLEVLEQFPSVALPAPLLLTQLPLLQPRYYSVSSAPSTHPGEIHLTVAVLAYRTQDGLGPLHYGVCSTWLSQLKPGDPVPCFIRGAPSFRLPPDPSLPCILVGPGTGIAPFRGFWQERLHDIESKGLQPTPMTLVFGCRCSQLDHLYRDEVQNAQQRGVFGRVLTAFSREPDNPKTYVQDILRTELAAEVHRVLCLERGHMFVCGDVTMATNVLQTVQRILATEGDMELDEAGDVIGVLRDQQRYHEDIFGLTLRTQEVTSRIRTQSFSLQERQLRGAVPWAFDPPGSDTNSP

Liver = experiment: Half life in mouse liver microsomes assessed as formation of oxidation product and glucuronide conjugate; format: ADME, Microsome
In short: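 Mouse liver microsomes run under combined phase I oxidation and phase II glucuronide conjugation; half-life reported in minutes.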

Homo sapiens [17] = organism: Homo sapiens; experiment: Ratio of IC50 for human eNOS to EC50 for human iNOS
Homo sapiens [18] = organism: Homo sapiens; experiment: Ratio of IC50 for human nNOS to EC50 for human iNOS
[19] = target: T4, Nitric oxide synthase 3 (Homo sapiens) (UniProt P29474); experiment: Inhibition of human eNOS expressed in HEK293 cells assessed as inhibition A23187 induced nitric oxide production at 100 uM incubated for 24 hrs measured after 18 hrs of […] challenge using 2,3-diaminonaphthalene by fluorescence assay; format: cell-based
T4 sequence (whole entry): T3 sequence (P29474 whole entry)

Mus musculus [20] = experiment: Antiallodynic activity against von Frey hair mechanically stimulated neuropathic pain in mouse Chung model of neuropathic pain assessed as attenuation of tactile allodynia at 30 mg/kg, po; format: functional, organism-based; design: dose 30 mg/kg
In short: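 Spinal nerve ligation (Chung) surgery done under isoflurane anaesthesia (5% induction, 2-3% maintenance). Only mice with baseline 50% withdrawal threshold ~0.2-0.3 g at days 5-10 after surgery were included. Von Frey filaments applied for 10 s each; 50% threshold calculated by Dixon up-down method. Compound given po at 30 mg/kg, and also 30 mg/kg BID for four days.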

Rhesus monkey = experiment: Inhibition of capsaicin-induced thermal hyperalgesia in rhesus monkey model; format: functional, organism-based; details: Macaca mulatta

T2 sequence (P29475 whole entry): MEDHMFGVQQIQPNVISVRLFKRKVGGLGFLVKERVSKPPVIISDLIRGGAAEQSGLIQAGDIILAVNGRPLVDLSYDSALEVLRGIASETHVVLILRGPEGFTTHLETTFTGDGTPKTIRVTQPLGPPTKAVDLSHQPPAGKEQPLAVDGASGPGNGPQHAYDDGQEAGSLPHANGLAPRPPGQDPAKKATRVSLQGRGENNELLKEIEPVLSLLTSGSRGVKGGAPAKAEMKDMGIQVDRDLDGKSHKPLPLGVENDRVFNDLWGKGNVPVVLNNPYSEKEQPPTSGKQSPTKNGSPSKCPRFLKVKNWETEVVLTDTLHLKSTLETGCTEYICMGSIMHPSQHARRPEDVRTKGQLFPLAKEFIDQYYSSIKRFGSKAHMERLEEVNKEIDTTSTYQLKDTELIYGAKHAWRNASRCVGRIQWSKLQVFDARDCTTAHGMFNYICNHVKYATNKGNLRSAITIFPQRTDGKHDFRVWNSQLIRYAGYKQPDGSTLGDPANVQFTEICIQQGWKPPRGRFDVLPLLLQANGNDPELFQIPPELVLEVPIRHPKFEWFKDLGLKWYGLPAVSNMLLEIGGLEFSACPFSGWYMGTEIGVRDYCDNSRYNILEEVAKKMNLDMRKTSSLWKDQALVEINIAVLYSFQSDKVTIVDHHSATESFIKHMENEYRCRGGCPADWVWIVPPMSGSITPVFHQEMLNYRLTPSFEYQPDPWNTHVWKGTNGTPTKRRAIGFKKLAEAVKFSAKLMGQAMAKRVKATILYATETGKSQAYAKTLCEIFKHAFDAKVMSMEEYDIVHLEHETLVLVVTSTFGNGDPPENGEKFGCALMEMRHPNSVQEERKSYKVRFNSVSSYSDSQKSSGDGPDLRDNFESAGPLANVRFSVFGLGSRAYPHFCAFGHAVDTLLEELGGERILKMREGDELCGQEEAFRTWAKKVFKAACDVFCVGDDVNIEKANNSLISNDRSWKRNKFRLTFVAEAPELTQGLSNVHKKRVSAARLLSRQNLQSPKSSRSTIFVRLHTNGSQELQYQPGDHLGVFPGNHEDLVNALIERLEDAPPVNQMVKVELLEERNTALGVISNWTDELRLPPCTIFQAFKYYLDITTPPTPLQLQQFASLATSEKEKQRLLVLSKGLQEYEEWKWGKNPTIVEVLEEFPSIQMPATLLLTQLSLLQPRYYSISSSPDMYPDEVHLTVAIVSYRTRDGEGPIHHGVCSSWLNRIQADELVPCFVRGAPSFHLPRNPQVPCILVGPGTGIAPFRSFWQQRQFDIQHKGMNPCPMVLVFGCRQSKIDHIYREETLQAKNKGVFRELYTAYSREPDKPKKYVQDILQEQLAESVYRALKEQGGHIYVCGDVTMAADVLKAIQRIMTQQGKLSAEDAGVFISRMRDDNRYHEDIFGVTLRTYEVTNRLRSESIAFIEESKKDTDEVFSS
T1 sequence (P35228 whole entry): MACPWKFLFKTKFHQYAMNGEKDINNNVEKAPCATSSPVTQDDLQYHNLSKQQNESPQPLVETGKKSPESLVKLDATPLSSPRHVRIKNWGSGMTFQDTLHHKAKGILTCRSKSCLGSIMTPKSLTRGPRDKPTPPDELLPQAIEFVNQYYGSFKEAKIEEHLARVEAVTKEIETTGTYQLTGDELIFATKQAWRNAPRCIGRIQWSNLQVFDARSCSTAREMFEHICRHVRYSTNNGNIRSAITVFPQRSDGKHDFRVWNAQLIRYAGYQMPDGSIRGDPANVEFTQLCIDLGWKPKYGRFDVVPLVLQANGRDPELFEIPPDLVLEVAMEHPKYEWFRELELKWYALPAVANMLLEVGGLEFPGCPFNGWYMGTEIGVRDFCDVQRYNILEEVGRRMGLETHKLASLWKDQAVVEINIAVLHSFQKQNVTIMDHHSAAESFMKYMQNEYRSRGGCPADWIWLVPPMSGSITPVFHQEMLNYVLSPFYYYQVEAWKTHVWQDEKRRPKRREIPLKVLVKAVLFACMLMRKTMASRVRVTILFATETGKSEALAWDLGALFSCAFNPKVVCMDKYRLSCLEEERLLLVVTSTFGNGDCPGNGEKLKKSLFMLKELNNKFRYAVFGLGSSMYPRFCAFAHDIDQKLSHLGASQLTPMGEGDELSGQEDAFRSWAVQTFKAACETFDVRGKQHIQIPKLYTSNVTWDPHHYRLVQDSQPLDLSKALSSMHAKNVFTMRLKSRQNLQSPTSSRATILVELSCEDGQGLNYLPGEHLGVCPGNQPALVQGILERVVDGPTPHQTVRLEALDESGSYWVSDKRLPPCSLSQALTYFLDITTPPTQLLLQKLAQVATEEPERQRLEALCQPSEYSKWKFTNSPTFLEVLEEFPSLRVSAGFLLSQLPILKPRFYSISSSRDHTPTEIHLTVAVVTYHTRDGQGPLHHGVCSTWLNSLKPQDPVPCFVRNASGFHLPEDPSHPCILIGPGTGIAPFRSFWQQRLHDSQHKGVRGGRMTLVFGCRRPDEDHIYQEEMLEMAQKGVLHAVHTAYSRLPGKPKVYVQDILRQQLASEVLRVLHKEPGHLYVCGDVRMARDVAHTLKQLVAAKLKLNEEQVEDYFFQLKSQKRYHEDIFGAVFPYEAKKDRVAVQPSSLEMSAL

CN1CC[C@]23c4c5ccc(O)c4O[C@H]2[C@@H](O)C=C[C@H]3[C@H]1C5
Activity (Mus musculus [1]): Active

Cc1ncsc1C(=O)N(Cc1cc(=O)[nH]c2c(F)cccc12)c1cccc(Cl)c1
clearance [2]: > 100 mL/min/kg
Vd [3]: 1.6 L/kg
Cmax [4]: 1400 ng/mL
half-life [5]: 12 min
bioavailability [6]: 7%
Selectivity ratio (Homo sapiens [7]): > 2000
IC50 [8]: 0.011 µM
clearance [9]: > 100 mL/min/kg
half-life [10]: 12 min

NCC1(CC(=O)O)CCCCC1 [GABAPENTIN]
Activity (Mus musculus [11]): Active
Activity (Mus musculus [12]): Dose-dependent effect
ED50 (Mus musculus [13]): 110 mg/kg

CC(C)(C)c1nc2ccccc2n1Cc1cc(=O)[nH]c2c(F)c(F)ccc12
inhibition (Nitric oxide synthase 1 [14]): < 50%
EC50 [15]: 48 µM
EC50 (Nitric oxide synthase 1 [16]): > 100 µM
EC50 (Nitric oxide synthase 3): > 100 µM
t1/2 (Liver): > 120 min
Ratio EC50 (Homo sapiens [17]): > 2
Ratio EC50 (Homo sapiens [18]): > 2
inhibition [19]: < 50%

O=c1cc(Cn2c(C3CCC3)nc3nccnc32)c2ccc(F)c(F)c2[nH]1
Activity (Mus musculus [20]): Active
Activity (Mus musculus [1]): Active
inhibition (Rhesus monkey): Active
Ratio EC50 (Homo sapiens [17]): 180
Ratio EC50 (Homo sapiens [18]): 3.3
